# This is a sample that favours compounds with a hit; in the whole collection about 0.58% have one here.
# OXTR agonist: agonists of human oxytocin receptor. P30559. activation, % at 3 µM. actives 0.32% (n = 320,000). CHO-OTR cells, Fluo-8 calcium fluorescence; normalized: DMSO 0%, oxytocin 100%;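 active means activation above the mean of all tested compounds plus 3 SD, cutoff set per screening run, cut at about 20% in these data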;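 further: peak over basal fluorescence ratio from a 100 s FLIPR kinetic read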
# TRPML3 agonist: activates the human TRPML3 channel; activation, % at 3 µM; AID 1448; Q8TDD5; HEK293 TRPML3-YFP, Fluo-8 calcium fluorescence; 100% = the carbachol control signal; actives 0.29% (n = 220,000);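 active means activation above its plate's cutoff, the mean activation of the plate's test wells plus 3 SD, cut at about 12% in these data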;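 further: 0% = DMSO only wells and 100% = carbachol wells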
# Target sequence (Q8TDD5 whole entry, looked up): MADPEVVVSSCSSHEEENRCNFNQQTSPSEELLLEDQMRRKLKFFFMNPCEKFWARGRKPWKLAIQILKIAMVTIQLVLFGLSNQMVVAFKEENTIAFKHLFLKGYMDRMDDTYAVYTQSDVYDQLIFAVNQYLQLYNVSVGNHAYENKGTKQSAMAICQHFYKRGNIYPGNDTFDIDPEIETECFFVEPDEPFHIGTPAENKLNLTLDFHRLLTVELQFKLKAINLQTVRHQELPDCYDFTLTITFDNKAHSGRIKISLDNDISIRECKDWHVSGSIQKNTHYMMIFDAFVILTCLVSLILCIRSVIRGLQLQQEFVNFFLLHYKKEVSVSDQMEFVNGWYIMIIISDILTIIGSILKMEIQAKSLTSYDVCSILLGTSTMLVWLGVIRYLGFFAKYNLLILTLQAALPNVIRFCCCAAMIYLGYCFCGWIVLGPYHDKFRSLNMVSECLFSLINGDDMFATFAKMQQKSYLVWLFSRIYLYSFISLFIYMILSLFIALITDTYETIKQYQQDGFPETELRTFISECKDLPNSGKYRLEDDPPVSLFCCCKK
#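 Material: HEK293 cells stably carrying human TRPML3-YFP; compound dosing: single dose, 3 µM final nominal compound, 0.3% DMSO final; incubation: 1-h 37 °C dye load, 5-s basal, 120-s post-compound reads; technique: Fluo-8 intracellular calcium fluorescence, excitation 470-495 nm, emission 515-575 nm; read-out basis: percent activation from peak-to-basal fluorescence ratio, scaled between DMSO and carbachol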
# OXTR potentiate: human OXTR potentiation; actives 0.061% (n = 320,000); AID 2445; CHO-OTR cells, Fluo-8 calcium fluorescence, potentiator mode; 0% = oxytocin EC15, 100% = EC100; P30559; activation, % at 3 µM;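 active means activation above that plate's cutoff, the mean activation of tested compounds plus 3 SD, cut at about 6.6% in these data, passing the limit was not always enough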;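 further: 100% uses oxytocin at 75 nM as the full agonist control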
#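 System: human OTR in CHO cells / Also added: sub-maximal oxytocin, roughly EC15 / Control set: EC15 oxytocin low, 75 nM oxytocin high / Schedule: 6 min compound pre-incubation at room temperature, 100 s kinetic read / Compound: single-point 3.0 µM / Replication: singlicate / Technique: Fluo-8 calcium dye fluorescence / Read-out basis: % activation of max/min ratio relative to oxytocin controls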
# V1R ag counter: V1a receptor agonism, counter-screen for OXTR agonists; actives 0.25% (n = 320,000); CHO-V1R cells, Fluo-8 calcium fluorescence, agonist mode; 0% DMSO, 100% 3 nM vasopressin; activation, % at 3 µM; P37288;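 active means activation above the mean activation of all tested compounds plus 3 SD, per screening run, cut at about 20% in these data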;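 further: signal is peak over basal fluorescence ratio across a 100 second FLIPR read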
# TRPN1 ag: activates the zebrafish TRPN1 channel. HEK293 zebrafish TRPN1-YFP, Fluo-8 calcium fluorescence; 100% = response to 87 µM carbachol. activation, % at 3 µM. actives 0.18% (n = 220,000);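 active means activation above its plate's cutoff, the mean activation of test wells on that plate plus 3 SD, cut at about 19% in these data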;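 further: 0% = DMSO alone and 100% = 87 µM carbachol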
#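 Control set: carbachol 87 µM as high control, DMSO as low control; system: HEK293 stable line with zebrafish TRPN1-YFP; read-out: % activation versus carbachol response; detection: intracellular calcium fluorescence with Fluo-8; doses: single test compound dose, 3 µM nominal, 0.3% DMSO; schedule: dye 1 h 37 °C plus 30 min RT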
# Active calls of the source: *; / = no result shown.
SMILES,OXTR agonist,TRPML3 agonist,OXTR potentiate,V1R ag counter,TRPN1 ag
CCCCCCCCN1[C@@H](CC(=O)O)c2ccc(C(F)(F)F)cc2S1(=O)=O,0,/,-7,-1,/
N#C/C(=C\c1c[nH]c2ccccc12)C(=O)NCC1CCCO1 (stereo not drawn),0,1,1,1,2
Cn1cccc1/C=N/n1c(-c2ccco2)n[nH]c1=S,0,7,0,-1,2
COc1ccc(-c2cc(C(=O)N3CCN(S(=O)(=O)c4ccc(C)cc4)CC3)[nH]n2)cc1,9,/,-21,7,/
Cc1cc(NC(=O)CSC2=NS(=O)(=O)c3cc(F)ccc3N2)no1,1,/,-1,1,/
CC(=O)c1ccc(OC(=O)c2ccc(Br)o2)cc1,15,0,-9,9,-1
O=Cc1cc(N=Nc2ccccc2Cl)ccc1O,6,0,-16,5,-1
CCCCNC(=O)CCn1c(=O)c2ccccc2n(Cc2ccc(Cl)cc2)c1=O,0,1,15*,2,1
O=C(N/N=C\c1c(O)ccc2ccccc12)c1ccc(S(=O)(=O)N2CCCCC2)cc1,4,1,-11,3,1
Cc1cc2c(cc(C(=O)OCC(=O)NCc3cccs3)n2C(C)C)o1,-2,-1,-10,0,-3
CCOC(=O)c1c(NC(=O)Cn2nc(C(F)(F)F)cc2C)sc(C)c1C,-1,0,-3,0,1
COc1ccc(C2C=C(c3cccs3)Nc3nc(CCCO)nn32)cc1 (stereo not drawn),47*,1,-4,51*,3
CCN1/C(=C/C=C/c2oc3ccc(-c4ccccc4)cc3[n+]2CC)Oc2ccc(-c3ccccc3)cc21,662*,326*,-10,761*,777*
O=C(Nc1ccc(OCc2ccccc2)cc1)c1cccnc1,21*,1,-16,22*,2
CCOc1cccc2sc(N(CCCN(C)C)C(=O)c3ccc(S(=O)(=O)N4CCc5ccccc5C4)cc3)nc12,25*,/,-16,35*,/
COc1ccc(OC)c(/C=C2/Sc3ccccc3C2=O)c1,24*,7,-14,28*,13
CCOc1ccc(-c2c(C(=O)N/N=C/c3ccsc3)nnn2-c2nonc2N)cc1,29*,/,-9,21*,/
CCc1cccc(C)c1NC(=O)CN(C)Cc1ccccc1F,-1,-1,-4,-1,-2
Cc1sc2ncnc(N/N=C/c3cccc(O)c3)c2c1C,3,0,-9,1,-1
O=C(CS(=O)(=O)c1cn(Cc2ccc(F)cc2)c2ccccc12)N1CCCCC1,0,0,-10,0,-1
Cc1onc(-c2ccccc2)c1C(=O)NC(=S)NNC(=O)c1ccccc1O,65*,55*,-14,68*,81*
CN(C)c1ccc(/C=C/C(=O)c2cccnc2)cc1,90*,33*,-19,86*,43*
COc1ccc(NS(=O)(=O)c2ccc(C(=O)N3CCCCCC3)cc2)cc1,27*,/,-12,24*,/
O=C(NC(=S)NNC(=O)c1ccccc1O)c1ccc(F)cc1,34*,/,-26,32*,/
c1ccc(CNc2nc(NCc3ccccc3)c3ccccc3n2)cc1,28*,7,-19,21*,16
SMILES,OXTR agonist,TRPML3 agonist,OXTR potentiate,V1R ag counter,TRPN1 ag
COc1ccc(Cc2nnc(NC(=O)CSc3ccc(C)cc3)s2)cc1OC,57*,2,-28,77*,10
CCCCCCN1C=CC(=C/C=C(\C#N)C(=O)OCC)C=C1,177*,55*,-16,149*,65*
CCOc1nc(C)cc(C)c1S(=O)(=O)c1cccc(C)c1,-2,0,-2,-1,-2
Cc1cccc(NC(=S)NC(=O)CCc2ccccc2)c1,-3,0,-9,-1,-1
COCCN1CC(C(=O)NCc2ncccc2C)CCC1=O (stereo not drawn),0,/,-2,0,/
CCOc1ccc(NS(=O)(=O)c2ccc(C(=O)N3CCCC(C)C3)cc2)cc1 (stereo not drawn),47*,/,-10,39*,/
Cc1cc(C(=O)Nc2c(F)c(F)c(F)c(F)c2F)n(-c2ccccc2)n1,-2,1,-1,0,-1
COc1ccc(C(=O)NNC(=S)NC(=O)c2cc(-c3ccccc3)nc3ccccc23)cc1,35*,7,-21,28*,22*
COc1ccc2c(c1)CC(N1CCN(C)CC1)c1cc(OC)ccc1S2 (stereo not drawn),34*,/,-21,25*,/
O=C(CNC(=O)[C@@H]1Cc2ccccc2CN1)Nc1ccc2c(c1)OCCO2,0,/,-3,0,/
CC1C/C(=C/c2cccn2C)C(=O)/C(=C/c2cccn2C)C1 (stereo not drawn),58*,1,-23,79*,1
O=C(NNC(=S)NC(=O)C12CC3CC(CC(C3)C1)C2)c1ccncc1,61*,54*,-14,71*,85*
CCOC(=O)c1ccc(NC(=S)NCCc2ccc(F)cc2)cc1,9,2,-15,9,3
NC(=O)CC(NC(=O)Cc1ccc(Br)cc1)c1ccc(NCc2ccc(F)cc2)c([N+](=O)[O-])c1 (stereo not drawn),0,/,-10,1,/
O=C1c2cccc3c(O)ccc(c23)C(=O)N1Cc1ccco1,/,38*,/,/,79*
CCOC(=O)/C(=C/C=C1\Sc2cc(C)c(C)cc2N1CC)C(C)=O,/,21*,/,/,31*
Cc1ccc(NS(=O)(=O)c2ccc(C(=O)OCC(=O)Nc3cc(C)on3)cc2)cc1,/,11,/,/,22*
COc1ccc(C2=CSC3=C(C(=O)c4cccc(S(=O)(=O)N(C)C)c4)CCN23)cc1,0,0,0,0,0
COc1cc(/C=C2\SC(=S)N(C(C(=O)O)c3ccccc3)C2=O)ccc1O (stereo not drawn),33*,27*,-12,49*,40*
CN(C)c1ccc(/C=C2\SC(=S)N(Nc3ncc(C(F)(F)F)cc3Cl)C2=O)cc1,72*,8,-5,92*,14
Cc1cccc(C)c1NC(=O)COC(=O)c1c2c(nc3ccccc13)/C(=C\c1ccc3c(c1)OCO3)CCC2,52*,40*,-5,51*,135*
COC(=O)c1ccc(NC(=O)Nc2cccc(F)c2)cc1,13,10,-16,13,19*
Cc1ccc(Cl)cc1N1CCN(S(C)(=O)=O)CC1,0,0,-1,2,-1
C#CCOCCOCCOCCNc1nc(N2CCN(C(=O)CCCCCCCCCCNC(=O)[C@H](CCCCN)n3cc(C)nn3)CC2)nc(N2CCN(C(=O)CCCCCCCCCCNC(=O)[C@@H]([C@H](C)CC)n3cc(CCCCCN)nn3)CC2)n1,3,/,-13,38*,/
CCC1(c2ccccc2)NC(=O)N(CC(=O)Nc2cccnc2Cl)C1=O (stereo not drawn),4,/,-3,2,/
CC(C)(C)c1ccc(S(=O)(=O)N2CCN(C(=O)C3=COCCO3)CC2)cc1,6,/,-7,4,/

# High-throughput results as filed in PubChem BioAssay.
